According to publication PMC6935887 (Journal of Medicinal Chemistry, 2019):

Legend:
[1] = molecular target: hCCR5 (Homo sapiens, UniProt P51681); assay: Tango β-arrestin recruitment assay in U2OS-CCR5 cells; format: cell-based; details: for Hill slope (nH): inhibition of CCL3-induced β-arrestin recruitment in U2OS-CCR5; for inhibition at 1 µM: read-out: inhibition at 1 μM (%), β-arrestin recruitment in U2OS-CCR5 by 1 μM compound, in the presence of an EC80 concentration of CCL3, negative = CCL3 stimulation
Sequence of hCCR5 (P51681 whole entry): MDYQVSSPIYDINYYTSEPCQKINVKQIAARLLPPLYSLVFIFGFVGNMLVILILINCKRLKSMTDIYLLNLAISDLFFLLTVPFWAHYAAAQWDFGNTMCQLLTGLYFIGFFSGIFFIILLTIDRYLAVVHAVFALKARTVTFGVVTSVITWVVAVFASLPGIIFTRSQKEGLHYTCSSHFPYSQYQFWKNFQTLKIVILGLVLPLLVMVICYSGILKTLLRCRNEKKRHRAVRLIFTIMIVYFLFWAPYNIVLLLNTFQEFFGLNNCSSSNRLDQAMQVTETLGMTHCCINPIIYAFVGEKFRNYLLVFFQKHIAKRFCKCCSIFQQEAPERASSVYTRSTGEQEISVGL
Procedure, shortened: (§1)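 Tango bla U2OS cells (human CCR2b or CCR5) were trypsinized and seeded at 10 000 cells/well in FreeStyle medium. Agonist mode: CCL2 or CCL3 for 16 h, 37 °C, 5% CO2. Antagonist mode: 30 min room-temperature preincubation with increasing compound (≤0.5% DMSO final), then 16 h with EC80 CCL2 (5 nM, CCR2) or CCL3 (14 nM, CCR5). LiveBLAzer-FRET B/G substrate 2 h; excitation 400 nm, 460/535 nm emission ratio.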

[2] = molecular target: T1, hCCR2 (Homo sapiens, UniProt P41597); assay: [3H]-CCR2-RA-[R] displacement binding assay on U2OS-CCR2b membranes; details: for pKi ± SEM: displacement of ∼6 nM [3H]-CCR2-RA-[R] from U2OS cells stably expressing CCR2, 25 °C
T1 sequence (P41597 1-360 isoform P41597-2): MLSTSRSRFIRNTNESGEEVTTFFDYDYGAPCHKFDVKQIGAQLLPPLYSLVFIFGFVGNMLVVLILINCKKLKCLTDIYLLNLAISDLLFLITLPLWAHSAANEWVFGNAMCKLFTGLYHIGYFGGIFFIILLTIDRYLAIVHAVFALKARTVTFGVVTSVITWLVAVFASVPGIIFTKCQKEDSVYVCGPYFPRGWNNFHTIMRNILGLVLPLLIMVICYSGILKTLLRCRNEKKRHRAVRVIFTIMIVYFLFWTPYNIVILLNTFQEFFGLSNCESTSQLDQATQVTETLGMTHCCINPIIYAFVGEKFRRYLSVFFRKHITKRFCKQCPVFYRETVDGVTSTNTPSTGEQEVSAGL
Procedure, shortened: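 U2OS-CCR2b membranes (15–20 μg protein) were incubated with ~6 nM [3H]-CCR2-RA-[R] and at least 6 competitor concentrations. Buffer: 50 mM Tris-HCl, 5 mM MgCl2, 0.1% CHAPS, pH 7.4. Incubation 2 h at 25 °C. Rapid GF/B filtration, ten washes with ice-cold buffer (0.05% CHAPS), scintillation counting. Mean ± SEM of ≥3 experiments in duplicate.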

[3] = molecular target: T1, hCCR2; assay: Tango β-arrestin recruitment assay in U2OS-CCR2 cells; format: cell-based; details: inhibition of CCL2-induced β-arrestin recruitment in U2OS-CCR2
Procedure, shortened: as §1

[4] = molecular target: T1, hCCR2; assay: CCL2-stimulated [35S]GTPγS binding assay on U2OS-CCR2 membranes; format: biochemical; details: for decrease of basal [35S]GTPγS binding levels: 1 μM compound, in absence of CCL2, 0% = basal activity, 100% = 100 nM CCL2
Procedure, shortened: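 U2OS-CCR2b cells are grown in McCoy's 5A with 10% FCS, G418, hygromycin and zeocin, switching to dialyzed FCS before harvest. Membranes are prepared by scraping in PBS, homogenizing in ice-cold 50 mM Tris-HCl, 5 mM MgCl2, pH 7.4, ultracentrifuging (31 000 rpm, 20 min, 4 °C) twice, storing at −80 °C and measuring protein by BCA. Values come from nonlinear regression, ≥3 experiments in duplicate.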

[5] = CCL2 alone, [35S]GTPγS binding, U2OS-CCR2, 25 °C

CC(=O)C1=C(O)C(=O)N(c2ccc(Cl)cc2F)[C@@H]1C1CCCCC1 [CCR2-RA-[R], reference compound]
Hill slope (nH) [1]: −2.4

Cc1nc2[nH]c(C3CC3)c(Cc3cccc(Cl)c3)c(=O)n2n1 [Compound 7, 6-(3-Chlorobenzyl)-5-cyclopropyl-2-methyl[1,2,4]triazolo[1,5-a]pyrimidin-7(4H)-one]
pKi ± SEM [2]: 8.46 ± 0.05

Nc1nc2[nH]c(C3CC3)c(Cc3ccccc3)c(=O)n2n1 [Compound 9, 2-Amino-6-benzyl-5-cyclopropyl[1,2,4]triazolo[1,5-a]pyrimidin-7(4H)-one]
fold decrease in affinity for CCR2 compared to 8 [2]: 5 fold

COc1ccccc1Cc1c(C2CC2)[nH]c2nc(N)nn2c1=O [Compound 12, 2-Amino-5-cyclopropyl-6-(2-methoxybenzyl)[1,2,4]triazolo[1,5-a]pyrimidin-7(4H)-one]
inhibition at 1 µM [1]: -20%

Cc1cccc(Cc2c(C3CC3)[nH]c3nc(N)nn3c2=O)c1 [Compound 13, 2-Amino-5-cyclopropyl-6-(3-methylbenzyl)[1,2,4]triazolo[1,5-a]pyrimidin-7(4H)-one]
inhibition at 1 µM [1]: > 60% | pKi ± SEM [2]: 8.61 ± 0.03

Nc1nc2[nH]c(C3CC3)c(Cc3cccc(F)c3)c(=O)n2n1 [Compound 14, 2-Amino-5-cyclopropyl-6-(3-fluorobenzyl)[1,2,4]triazolo[1,5-a]pyrimidin-7(4H)-one]
inhibition at 1 µM [1]: < 45%

COc1cccc(Cc2c(C3CC3)[nH]c3nc(N)nn3c2=O)c1 [Compound 17, 2-Amino-5-cyclopropyl-6-(3-methoxybenzyl)[1,2,4]triazolo[1,5-a]pyrimidin-7(4H)-one]
inhibition at 1 µM [1]: -27% | pKi ± SEM [2]: 7.89 ± 0.07

Cc1ccc(Cc2c(C3CC3)[nH]c3nc(N)nn3c2=O)cc1 [Compound 19, 2-Amino-5-cyclopropyl-6-(4-methylbenzyl)[1,2,4]triazolo[1,5-a]pyrimidin-7(4H)-one]
inhibition at 1 µM [1]: -57% | Ki [2]: 3 nM | pKi ± SEM [2]: 8.46 ± 0.03

Nc1nc2[nH]c(C3CC3)c(Cc3ccc(F)cc3)c(=O)n2n1 [Compound 20, 2-Amino-5-cyclopropyl-6-(4-fluorobenzyl)[1,2,4]triazolo[1,5-a]pyrimidin-7(4H)-one]
pKi ± SEM [2]: 8.39 ± 0.03

Nc1nc2[nH]c(C3CC3)c(Cc3ccc(Cl)cc3)c(=O)n2n1 [Compound 21, 2-Amino-6-(4-chlorobenzyl)-5-cyclopropyl[1,2,4]triazolo[1,5-a]pyrimidin-7(4H)-one]
pKi ± SEM [2]: 8.74 ± 0.05

COc1ccc(Cc2c(C3CC3)[nH]c3nc(N)nn3c2=O)cc1 [Compound 23, 2-Amino-5-cyclopropyl-6-(4-methoxybenzyl)[1,2,4]triazolo[1,5-a]pyrimidin-7(4H)-one]
inhibition at 1 µM [1]: -28%

Cc1[nH]c2nc(N)nn2c(=O)c1Cc1cccc(Cl)c1 [Compound 24, 2-Amino-6-(3-chlorobenzyl)-5-methyl[1,2,4]triazolo[1,5-a]pyrimidin-7(4H)-one]
inhibition at 1 µM [1]: -35%

CCCc1[nH]c2nc(N)nn2c(=O)c1Cc1cccc(Cl)c1 [Compound 26, 2-Amino-6-(3-chlorobenzyl)-5-propyl[1,2,4]triazolo[1,5-a]pyrimidin-7(4H)-one]
inhibition at 1 µM [1]: > 60% | Ki [2]: ~4 nM

CC(C)c1[nH]c2nc(N)nn2c(=O)c1Cc1cccc(Cl)c1 [Compound 27, 2-Amino-6-(3-chlorobenzyl)-5-isopropyl[1,2,4]triazolo[1,5-a]pyrimidin-7(4H)-one]
fold increase in CCR5 potency compared to 8 [1]: 2 fold

CCCCc1[nH]c2nc(N)nn2c(=O)c1Cc1cccc(Cl)c1 [Compound 28, 2-Amino-5-butyl-6-(3-chlorobenzyl)[1,2,4]triazolo[1,5-a]pyrimidin-7(4H)-one]
inhibition at 1 µM [1]: > 60% | Ki [2]: 2 nM

CCCCCc1[nH]c2nc(N)nn2c(=O)c1Cc1cccc(Cl)c1 [Compound 30, 2-Amino-6-(3-chlorobenzyl)-5-pentyl[1,2,4]triazolo[1,5-a]pyrimidin-7(4H)-one]
pKi ± SEM [2]: 8.14 ± 0.03

Nc1nc2[nH]c(C3CCCC3)c(Cc3cccc(Cl)c3)c(=O)n2n1 [Compound 31, 2-Amino-6-(3-chlorobenzyl)-5-cyclopentyl[1,2,4]triazolo[1,5-a]pyrimidin-7(4H)-one]
fold increased affinity for CCR2 compared to 30 [2]: 4.5 fold

CCCCCCc1[nH]c2nc(N)nn2c(=O)c1Cc1cccc(Cl)c1 [Compound 32, 2-Amino-6-(3-chlorobenzyl)-5-hexyl[1,2,4]triazolo[1,5-a]pyrimidin-7(4H)-one]
inhibition at 1 µM [1]: -63%

Nc1nc2[nH]c(-c3ccccc3)c(Cc3cccc(Cl)c3)c(=O)n2n1 [Compound 34, 2-Amino-6-(3-chlorobenzyl)-5-phenyl[1,2,4]triazolo[1,5-a]pyrimidin-7(4H)-one]
inhibition at 1 µM [1]: -41% | fold decrease in affinity for CCR2 compared to 8 [2]: 20 fold

Cc1ccc(-c2[nH]c3nc(N)nn3c(=O)c2Cc2cccc(Cl)c2)cc1 [Compound 35, 2-Amino-6-(3-chlorobenzyl)-5-(p-tolyl)[1,2,4]triazolo[1,5-a]pyrimidin-7(4H)-one]
inhibition at 1 µM [1]: -13% | fold decrease in affinity for CCR2 compared to 8 [2]: 122 fold

Nc1nc2[nH]c(CCc3ccccc3)c(Cc3cccc(Cl)c3)c(=O)n2n1 [Compound 36, 2-Amino-6-(3-chlorobenzyl)-5-phenethyl[1,2,4]triazolo[1,5-a]pyrimidin-7(4H)-one]
inhibition at 1 µM [1]: -42% | fold decrease in affinity for CCR2 compared to 8 [2]: 40 fold

CC(C)c1[nH]c2nc(N)nn2c(=O)c1Cc1ccc(Cl)c(Cl)c1 [Compound 38, 2-Amino-6-(3,4-dichlorobenzyl)-5-isopropyl[1,2,4]triazolo[1,5-a]pyrimidin-7(4H)-one]
fold increase in CCR5 potency compared to 37 [1]: ~2 fold

CC(C)c1[nH]c2nc(N)nn2c(=O)c1Cc1cccc(Cl)c1Cl [Compound 39, 2-Amino-6-(2,3-dichlorobenzyl)-5-isopropyl[1,2,4]triazolo[1,5-a]pyrimidin-7(4H)-one]
Hill slope (nH) [3]: −2.5 | decrease of basal [35S]GTPγS binding levels [4]: 7–8% | Hill slope (nH) [1]: −3.7

CC(C)c1[nH]c2nc(N)nn2c(=O)c1Cc1cc(Br)cc(Br)c1 [Compound 42, 2-Amino-6-(3,5-dibromobenzyl)-5-isopropyl[1,2,4]triazolo[1,5-a]pyrimidin 7(4H)-one]
inhibition at 1 µM [1]: ≤ 70%

CC(C)c1[nH]c2nc(N)nn2c(=O)c1Cc1ccc(Cl)c(Br)c1 [Compound 43, 2-Amino-6-(3-bromo-4-chloro-benzyl)-5-isopropyl[1,2,4]triazolo[1,5-a]pyrimidin-7(4H)-one]
Hill slope (nH) [3]: −3.4 | decrease of basal [35S]GTPγS binding levels [4]: 7–8% | Hill slope (nH) [1]: −4.4

Cc1ccc(-c2ccc3c(c2)C=C(C(=O)Nc2ccc(C[N+](C)(C)C4CCOCC4)cc2)CCC3)cc1.[Cl-] [TAK-779, reference compound]
Hill slope (nH) [1]: −1.1

CCL2: human recombinant chemokine, endogenous agonist of CCR2
EC50 [4, 5]: 8 nM | Emax ± SEM (%) [4, 5]: 107 ± 2% | pEC50 ± SEM [4, 5]: 8.10 ± 0.06
